# What was measured:
# [1] = test system: Mus musculus; assay: Antinociceptive activity in CD1 mouse assessed as inhibition of acetic acid-induced writhes at 10 mg/kg, sc pretreated for 15 mins followed by acetic acid challenge measured within 20 mins relative to control; format: functional
# Procedure, shortened: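 Male CD1 mice (20-25 g), n=8 per group, dosed at 10 mg/kg s.c. or with vehicle (5% Tween 80 in 0.9% saline). Dosing was 15 min before i.p. 0.6% acetic acid (10 mL/kg). Abdominal writhes were counted for 20 min. Effect = (mean control writhes − mean test writhes)/mean control writhes ×100.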
# [2] = test system: Mus musculus; assay: Antinociceptive activity in CD1 mouse assessed as increase in thermal-stimulus induced paw withdrawal latency at 60 mg/kg, sc measured after 45 mins by hot plate method relative to control; format: functional
# Procedure, shortened: (§1)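 Male CD1 mice (20-25 g), n=8 per group, given 60 mg/kg s.c. After 5 min acclimatization on a plate at room temperature, mice were placed on a 52 °C hotplate. Latency to forepaw or hindpaw licking or hindpaw flicking was recorded, with a 30 s cut-off. Latency was taken after two consecutive stable baselines, then 30 and 45 min post-dose. Effect = (postdrug − predrug latency)/predrug latency ×100.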
# [3] = test system: Mus musculus; assay: Antinociceptive activity in CD1 mouse assessed as increase in thermal-stimulus induced paw withdrawal latency at 60 mg/kg, sc measured after 30 mins by hot plate method relative to control; format: functional; procedure, shortened: as §1
# [4] = molecular target: T1, Potassium channel subfamily K member 2 (Homo sapiens) (UniProt O95069); assay: Agonist activity at human TREK1 expressed in HEK293 cells assessed as increase in K+ current at 10 uM measured at +60 mV by whole-cell patch clamp method relative to control; format: cell-based
# T1 sequence (whole entry): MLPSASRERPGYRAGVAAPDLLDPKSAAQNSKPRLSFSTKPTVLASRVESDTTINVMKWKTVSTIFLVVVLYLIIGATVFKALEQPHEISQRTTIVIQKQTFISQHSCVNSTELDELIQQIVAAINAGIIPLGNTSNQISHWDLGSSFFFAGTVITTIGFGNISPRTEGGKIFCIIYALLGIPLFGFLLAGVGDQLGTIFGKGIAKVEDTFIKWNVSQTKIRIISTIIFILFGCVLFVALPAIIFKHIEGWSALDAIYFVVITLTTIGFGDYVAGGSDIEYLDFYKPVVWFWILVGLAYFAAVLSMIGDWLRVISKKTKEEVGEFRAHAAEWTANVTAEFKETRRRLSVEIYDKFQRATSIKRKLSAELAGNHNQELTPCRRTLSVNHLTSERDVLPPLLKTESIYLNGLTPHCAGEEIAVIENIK
# Procedure, shortened: (§2)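 Human TREK-1 (kcnk2) in pIRES2-eGFP was stably expressed in HEK-293 cells under G418 selection, and cells were used 4–48 h after plating. Bath (mM): 140 NaCl, 10 TEA-Cl, 5 KCl, 3 MgCl2, 1 CaCl2, 10 HEPES, pH 7.4. Pipette (mM): 155 KCl, 3 MgCl2, 5 EGTA, 10 HEPES, pH 7.2. Holding was −80 mV, with a step to −100 mV then a 400 ms ramp to +60 mV every 5 s. Read-out was the ratio Imax/I0 taken from I/V curves. Stocks were 20 mM in DMSO.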
# [5] = Half life in rat liver microsomes at 40 mM in presence of NADPH-cofactor by HPLC analysis; format: ADME, microsome
# [6] = test system: Liver; assay: Drug metabolism in rat liver microsomes assessed as (E)-2-cyano-3-(furan-3-yl)acrylic acid formation at 40 mM in presence of NADPH-cofactor measured after 24 hrs by HPLC analysis; format: ADME, microsome; conditions: 40000 µM
# Procedure, shortened: (§3)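 Incubation mix: rat liver microsomes (20 mg/mL stock), phosphate buffer pH 7.4 and NADPH (40 mM stock). Drug was added from a 40 mM DMSO stock. Samples were vortexed and incubated at 37 °C with stirring.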
# [7] = molecular target: T1, Potassium channel subfamily K member 2 (Homo sapiens); assay: Agonist activity at human TREK1 expressed in HEK293 cells assessed as increase in K+ current at 100 uM measured at +60 mV by whole-cell patch clamp method relative to control; format: cell-based; procedure, shortened: as §2
# [8] = molecular target: T2, Potassium channel subfamily K member 2 (Bos taurus) (UniProt Q8HY88); assay: Agonist activity at TREK1 in bovine AZF cells assessed as increase in K+ current at 40 uM by whole-cell patch clamp method relative to control; format: cell-based
# T2 sequence (whole entry): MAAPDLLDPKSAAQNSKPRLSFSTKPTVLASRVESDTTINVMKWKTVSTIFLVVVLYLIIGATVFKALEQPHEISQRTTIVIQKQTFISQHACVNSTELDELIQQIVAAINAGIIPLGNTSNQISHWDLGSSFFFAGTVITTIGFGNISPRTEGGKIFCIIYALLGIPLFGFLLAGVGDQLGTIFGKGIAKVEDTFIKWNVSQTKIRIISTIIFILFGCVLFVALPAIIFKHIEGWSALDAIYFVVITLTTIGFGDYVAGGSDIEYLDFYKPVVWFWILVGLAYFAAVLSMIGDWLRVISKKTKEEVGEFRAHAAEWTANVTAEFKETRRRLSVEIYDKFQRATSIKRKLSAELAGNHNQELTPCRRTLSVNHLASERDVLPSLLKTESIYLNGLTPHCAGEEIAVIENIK
# [9] = test system: Liver; assay: Drug metabolism in rat liver microsomes assessed as (E)-2-Cyano-3-(3,4-dihydroxyphenyl)acrylic acid formation at 40 mM in presence of NADPH-cofactor measured after 24 hrs by HPLC analysis; format: ADME, microsome; conditions: 40000 µM; procedure, shortened: as §3
# [10] = molecular target: T1, Potassium channel subfamily K member 2 (Homo sapiens); assay: Agonist activity at human TREK1 expressed in xenopus oocytes assessed as increase in K+ current at 20 uM measured at 0 mV by double microelectrode method relative to control; format: cell-based
# [11] = test system: Mus musculus; assay: Antinociceptive activity in TREK1 deficient C57Bl/6J mouse assessed as increase in thermal-stimulus induced paw withdrawal latency at 60 mg/kg, sc measured after 30 mins by hot plate method relative to control; format: functional
# Procedure, shortened: (§4)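 TREK-1−/− and wild-type C57Bl/6J littermates came from heterozygous crosses, n=7. Dose was 60 mg/kg s.c. The 52 °C hotplate measured paw-lick latency, 30 s cut-off, with baseline from two stable pre-dose latencies.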
# [12] = test system: Mus musculus; assay: Antinociceptive activity in wild-type C57Bl/6J mouse assessed as increase in thermal-stimulus induced paw withdrawal latency at 60 mg/kg, sc measured after 30 mins by hot plate method relative to control; format: functional; procedure, shortened: as §4
# [13] = molecular target: T1, Potassium channel subfamily K member 2 (Homo sapiens); assay: Agonist activity at human TREK1 expressed in HEK293 cells assessed as increase in K+ current at 20 uM measured at +60 mV by whole-cell patch clamp method relative to control; format: cell-based; procedure, shortened: as §2
# [14] = test system: Mus musculus; assay: Antinociceptive activity in TREK1 deficient C57Bl/6J mouse assessed as increase in thermal-stimulus induced paw withdrawal latency at 60 mg/kg, sc measured after 45 mins by hot plate method relative to control; format: functional; procedure, shortened: as §4
# [15] = test system: Mus musculus; assay: In vivo activation of TREK1 in C57Bl/6J mouse assessed as increase in thermal-stimulus induced paw withdrawal latency at 60 mg/kg, sc measured after 30 mins by hot plate method relative to control; format: functional; procedure, shortened: as §4
# [16] = molecular target: Potassium channel subfamily K member 9 (Homo sapiens) (UniProt Q9NPC2); assay: Agonist activity at TASK3 (unknown origin) expressed in HEK293 cells assessed as increase in K+ current at 20 uM measured at +60 mV by whole-cell patch clamp method relative to control; format: cell-based
# [17] = molecular target: T3, Potassium channel subfamily K member 4 (Homo sapiens) (UniProt Q9NYG8); assay: Agonist activity at TRAAK (unknown origin) expressed in HEK293 cells assessed as increase in K+ current at 20 uM measured at +60 mV by whole-cell patch clamp method relative to control; format: cell-based
# T3 sequence (whole entry): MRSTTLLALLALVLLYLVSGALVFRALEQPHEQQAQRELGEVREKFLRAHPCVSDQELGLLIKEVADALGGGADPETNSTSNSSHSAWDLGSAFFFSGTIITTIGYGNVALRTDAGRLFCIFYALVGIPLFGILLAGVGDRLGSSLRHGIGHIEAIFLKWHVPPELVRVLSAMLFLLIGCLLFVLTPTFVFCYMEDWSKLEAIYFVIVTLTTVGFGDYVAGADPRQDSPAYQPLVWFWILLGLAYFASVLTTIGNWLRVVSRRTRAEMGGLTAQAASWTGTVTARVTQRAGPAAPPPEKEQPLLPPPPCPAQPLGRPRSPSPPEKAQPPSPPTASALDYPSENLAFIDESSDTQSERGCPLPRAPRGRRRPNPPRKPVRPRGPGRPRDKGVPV
# [18] = test system: Mus musculus; assay: In vivo activation of TREK1 in C57Bl/6J mouse assessed as increase in thermal-stimulus induced paw withdrawal latency at 60 mg/kg, sc measured after 45 mins by hot plate method relative to control; format: functional; procedure, shortened: as §4
# [19] = molecular target: T4, Potassium channel subfamily K member 10 (Homo sapiens) (UniProt P57789); assay: Agonist activity at TREK-2 (unknown origin) expressed in HEK293 cells assessed as increase in K+ current at 20 uM measured at +60 mV by whole-cell patch clamp method relative to control; format: cell-based
# T4 sequence (whole entry): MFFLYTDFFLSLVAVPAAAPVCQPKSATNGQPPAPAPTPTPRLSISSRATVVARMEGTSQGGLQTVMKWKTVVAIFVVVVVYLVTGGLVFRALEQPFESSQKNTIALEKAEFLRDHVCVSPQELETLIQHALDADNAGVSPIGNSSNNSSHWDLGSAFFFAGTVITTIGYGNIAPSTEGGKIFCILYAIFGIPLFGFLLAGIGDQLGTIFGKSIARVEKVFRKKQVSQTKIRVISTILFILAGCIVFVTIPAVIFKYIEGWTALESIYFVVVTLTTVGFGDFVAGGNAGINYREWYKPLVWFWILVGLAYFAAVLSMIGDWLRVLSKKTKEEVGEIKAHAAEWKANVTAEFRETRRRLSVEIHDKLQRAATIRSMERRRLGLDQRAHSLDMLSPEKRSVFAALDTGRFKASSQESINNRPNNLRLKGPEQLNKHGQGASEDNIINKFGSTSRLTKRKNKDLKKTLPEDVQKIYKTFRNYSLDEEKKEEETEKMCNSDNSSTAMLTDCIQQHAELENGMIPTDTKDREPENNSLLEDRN
# [20] = test system: Mus musculus; assay: Antinociceptive activity in wild-type C57Bl/6J mouse assessed as increase in thermal-stimulus induced paw withdrawal latency at 60 mg/kg, sc measured after 45 mins by hot plate method relative to control; format: functional; procedure, shortened: as §4
# [21] = molecular target: T4, Potassium channel subfamily K member 10 (Homo sapiens); assay: Agonist activity at TREK-2 (unknown origin) expressed in HEK293 cells assessed as increase in K+ current at 10 uM measured at +60 mV by whole-cell patch clamp method relative to control; format: cell-based
# [22] = molecular target: T3, Potassium channel subfamily K member 4 (Homo sapiens); assay: Agonist activity at TRAAK (unknown origin) expressed in HEK293 cells assessed as increase in K+ current at 10 uM measured at +60 mV by whole-cell patch clamp method relative to control; format: cell-based
# [23] = molecular target: Potassium channel subfamily K member 9 (Homo sapiens) (UniProt Q9NPC2); assay: Agonist activity at TASK3 (unknown origin) expressed in HEK293 cells assessed as increase in K+ current at 10 uM measured at +60 mV by whole-cell patch clamp method relative to control; format: cell-based
# Chain of Potassium channel subfamily K member 9 (Homo sapiens) (Q9NPC2 whole entry): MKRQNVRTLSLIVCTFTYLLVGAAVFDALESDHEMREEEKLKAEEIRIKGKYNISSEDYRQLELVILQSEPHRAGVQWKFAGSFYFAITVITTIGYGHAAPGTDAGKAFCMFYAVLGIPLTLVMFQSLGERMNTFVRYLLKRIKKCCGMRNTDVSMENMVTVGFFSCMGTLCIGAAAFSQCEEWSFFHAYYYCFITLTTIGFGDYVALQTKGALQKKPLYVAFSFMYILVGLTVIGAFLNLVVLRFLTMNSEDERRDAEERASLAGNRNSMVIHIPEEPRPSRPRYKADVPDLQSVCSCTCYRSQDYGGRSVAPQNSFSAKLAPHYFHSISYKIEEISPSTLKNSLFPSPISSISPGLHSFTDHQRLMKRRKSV
fold change (FC) [4],half-life [5],fold change (FC) [7],SMILES,inhibition in vivo at 10 mg/kg [1],Activity [2],Activity [3],Activity [11],Activity [12],Activity [14],Activity [15],Activity [18],Activity [20],also measured
1.98,25 to 45 min,–,N#C/C(=C\c1cc2ccccc2[nH]1)C(=O)OC1CCCCC1,83.6%,52.6%,65.7%,–,–,–,–,–,–,–
–,< 4 min,2.09,CCOC(=O)/C(C#N)=C/c1ccoc1,55.9%,11.9%,28.4%,–,–,–,–,–,–,Drug metabolism [6]: Metabolite_Detected
–,< 4 min,1.54,CCOC(=O)/C(C#N)=C/c1ccc(O)c(O)c1,57.8%,21.8%,34.6%,–,–,–,–,–,–,fold change (FC) [8]: 1; Drug metabolism [9]: Metabolite_Detected; fold change (FC) [10]: 2.76
–,–,–,N#C/C(=C\c1ccoc1)C(=O)Nc1ccccc1,48%,148.6%,107.7%,29.2%,24.8%,35.1%,0%,0%,22.1%,fold change (FC) [13]: 4.64; fold change (FC) [16]: 0.5; fold change (FC) [17]: 1; fold change (FC) [19]: 3
2.16 to 2.2,–,–,N#C/C(=C\c1cc2ccccc2[nH]1)C(=O)Nc1ccccc1,52%,49.5%,49.5%,18.7%,27.9%,51.2%,33%,0%,39.2%,fold change (FC) [21]: 1.6; fold change (FC) [22]: 0.9; fold change (FC) [23]: 1.2
